In general, Ki refers to the dissociation constant of the complex between target and ligand, obtained from inhibition or displacement. For orientation: half-life means how long it takes for the measured level to halve. The low end stands for rapid decline, the high end for slow decline. A word on the bioavailability: it is the share of a dose that reaches the circulation, judged against a reference dose that is usually intravenous. Lower therefore signals poor availability.

In series [1] the target is T1, P2Y purinoceptor 12 (Homo sapiens, UniProt Q9H244). In words: Binding affinity to human recombinant P2Y12 receptor expressed in CHO cells. The format is cell-based.
The nature of series [2]: Clearance in Sprague-Dawley rat at 2 mg/kg, iv and 5 mg/kg, po. The format is ADME, organism-based. The conditions noted are these: in vivo. In outline:
(§1)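 Male Sprague–Dawley rats, n = 2–4. Dosed by iv infusion at 2 mg/kg and orally at 5 mg/kg.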

Series [3] can be described thus: Volume of distribution at steady state in Sprague-Dawley rat at 2 mg/kg, iv and 5 mg/kg, po. The format is ADME, organism-based. Conditions: in vivo, read-out: Vdss. In outline:
as §1

Series [4] can be described thus: Effective half life in Sprague-Dawley rat at 2 mg/kg, iv and 5 mg/kg, po. The format is ADME, organism-based. The conditions noted are these: in vivo. The procedure, abridged:
as §1

Series [5] can be described thus: in vivo. The conditions noted are these: Sprague-Dawley, rat, po, 5 mg/kg.
A short description of series [6]: Solubility of the compound. The class given is physicochemical.
The target of series [7] is T1, P2Y purinoceptor 12. Briefly: Antagonist activity at human P2Y12 receptor assessed as inhibition of ADP-induced platelet-rich plasma aggregation by turbidimetric method. The class given is functional, cell-free.
Series [8] can be described thus: Drug concentration in rat bile at 2 mg/kg, iv after 4 hrs. The class given is ADME, organism-based. Also noted: dose 2 mg/kg, route intravenous. The conditions noted are these: read-out: Drug uptake. The procedure, abridged: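 Rats dosed at 2 mg/kg iv; bile collected over 4 h and the fraction of dose recovered determined.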
The subject of series [9] is Rattus norvegicus. Briefly: Antithrombotic activity in po dosed rat arterial thrombosis model assessed as inhibition of ferric chloride-induced thrombus formation. The format is functional, organism-based.
The subject of series [10] is Salmonella enterica subsp. enterica. In words: Toxicity in Salmonella Typhimurium by Ames test. The conditions noted are these: salmonella enterica subsp. enterica serovar typhimurium. The format is organism-based. For orientation: The Ames test uses bacterial strains that need an amino acid and regain growth without it when mutated back.

Molecules are shown by their SMILES. A value given as a limit tells only on which side of the number the result lay.

T1 sequence (Q9H244 whole entry): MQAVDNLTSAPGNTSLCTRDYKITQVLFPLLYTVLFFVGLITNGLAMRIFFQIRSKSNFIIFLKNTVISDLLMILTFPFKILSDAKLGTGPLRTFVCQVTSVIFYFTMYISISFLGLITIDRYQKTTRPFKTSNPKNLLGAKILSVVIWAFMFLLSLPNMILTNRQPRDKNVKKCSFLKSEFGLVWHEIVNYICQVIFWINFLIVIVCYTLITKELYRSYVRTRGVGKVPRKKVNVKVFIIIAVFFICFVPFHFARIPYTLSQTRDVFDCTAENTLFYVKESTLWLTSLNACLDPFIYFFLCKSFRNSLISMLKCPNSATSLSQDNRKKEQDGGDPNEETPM

`CCCCCOC(=O)N1CCN(C(=O)[C@H](CCC(=O)O)NC(=O)c2cc(N(C)CCS(C)(=O)=O)cc(-c3ccccc3)n2)CC1`: in series [1], the Ki is 15 nM. The clearance in [2] stood at 69 mL/min/kg. In addition, the Vd in series [3] was determined as 1.3 L/kg. This compound showed a half-life in [4] of 12 min.

For `CCCCOC(=O)N1CCN(C(=O)[C@H](CCC(=O)O)NC(=O)c2cc(OCCOC)cc(-c3ccccc3)n2)CC1`, the Ki in series [1] stood at 18 nM. Further, the clearance in [2] was 49 mL/min/kg. In addition, the Vd in series [3] stood at 1.5 L/kg. Further, the half-life in [4] is 24 min. The compound further came in with a bioavailability in series [5] of 77%.

With `CCCCCCOC(=O)N1CCN(C(=O)[C@H](CCC(=O)O)NC(=O)c2cccc(-c3ccccc3)n2)CC1`, the Ki in series [1] came out at 43 nM. This compound also displayed a clearance in series [2] of 29 mL/min/kg. In series [3], the Vd is 1.7 L/kg. The half-life in series [4] was 42 min. The compound also registered a bioavailability in series [5] of over 95%.

Turning to `CCCCCOC(=O)N1CCN(C(=O)[C@H](CCC(=O)O)NC(=O)c2cc(N3CCC(COC)CC3)cc(-c3ccccc3)n2)CC1`, the solubility entry in series [6] is reported as “Soluble”. Moreover, the Kb in [1] turned out to be 8.5 nM; in [7] it was 300 nM. Also, the Ki in [1] turned out to be 15 nM. In [2], this compound returned a clearance of 3 mL/min/kg. For the same compound, in [3], the Vd came to 0.3 L/kg. Moreover, the half-life in series [4] is 42 min. Also, the dose excreted at 4 h in [8] turned out to be 70%. The Activity result in [9] was “Dose-dependent effect”; in [10], “Non-toxic”.

Turning to `CCOC(=O)N1CCN(C(=O)[C@H](CCC(=O)O)NC(=O)c2cc(OC3CCNCC3)cc(-c3ccccc3)n2)CC1`, the Ki in [1] was found to be 68 nM.

As to `CCOC(=O)N1CCN(C(=O)[C@H](CCC(=O)O)NC(=O)c2cc(N3CCC(N)CC3)cc(-c3ccccc3)n2)CC1`, the Ki in series [1] turned out to be 27 nM.

Consider `CCOC(=O)N1CCN(C(=O)[C@H](CCC(=O)O)NC(=O)c2cc(NCC3CCNCC3)cc(-c3ccccc3)n2)CC1`, for which the Ki in series [1] was determined as 190 nM.

With `CCOC(=O)N1CCN(C(=O)[C@H](CCC(=O)O)NC(=O)c2cc(OC(CC)C(=O)N(CC)CC)cc(-c3ccccc3)n2)CC1` (some centres undefined), the Ki in series [1] turned out to be 81 nM.

`CCOC(=O)N1CCN(C(=O)[C@H](CCC(=O)O)NC(=O)c2cc(N3CCC(N4CCCC4)CC3)cc(-c3ccccc3)n2)CC1`: the Ki in series [1] was 34 nM.

Consider `CCCCCCOC(=O)N1CCN(C(=O)[C@H](CCC(=O)O)NC(=O)c2cc(N(C)CCS(C)(=O)=O)cc(-c3ccccc3)n2)CC1`, for which the Ki in series [1] was found to be 36 nM.

With `CCOC(=O)N1CCN(C(=O)[C@H](CCC(=O)O)NC(=O)c2cc(OC)cc(-c3ccccc3)n2)CC1`, the Ki in [1] amounted to 96 nM.

In the case of `CCCCCOC(=O)N1CCN(C(=O)[C@H](CCC(=O)O)NC(=O)c2cc(N3CCC(O)CC3)cc(-c3ccccc3)n2)CC1`, in series [1], the Ki turned out to be 11 nM.

As to `CC(C)OC(=O)N1CCN(C(=O)[C@H](CCC(=O)O)NC(=O)c2cc(OCCO)cc(-c3ccccc3)n2)CC1`, the Ki in [1] is 145 nM.

Take `CCOC(=O)N1CCN(C(=O)[C@H](CCC(=O)O)NC(=O)c2cc(NC3CCOCC3)cc(-c3ccccc3)n2)CC1`: in series [1], the Ki is 455 nM.

Turning to `CCOC(=O)N1CCN(C(=O)[C@H](CCC(=O)O)NC(=O)c2cc(N3CCC(COC)CC3)cc(-c3ccccc3)n2)CC1`, the Ki in series [1] was determined as 18 nM.

Turning to `CCOC(=O)N1CCN(C(=O)[C@H](CCC(=O)O)NC(=O)c2cc(N(C)CCS(C)(=O)=O)cc(-c3ccccc3)n2)CC1`, in series [1], the Ki is 48 nM.

As to `CCCCCCCOC(=O)N1CCN(C(=O)[C@H](CCC(=O)O)NC(=O)c2cccc(-c3ccccc3)n2)CC1`, the Ki in [1] is 7 nM.

For `CCOC(=O)N1CCN(C(=O)[C@H](CCC(=O)O)NC(=O)c2cc(NCCN(C)C)cc(-c3ccccc3)n2)CC1`, the Ki in series [1] was found to be 270 nM.

For `CC(C)OC(=O)N1CCN(C(=O)[C@H](CCC(=O)O)NC(=O)c2cc(OC3CCNCC3)cc(-c3ccccc3)n2)CC1`, the Ki in [1] was found to be 157 nM.

Take `CCCCOC(=O)N1CCN(C(=O)[C@H](CCC(=O)O)NC(=O)c2cc(OCCO)cc(-c3ccccc3)n2)CC1`: the Ki in [1] is 21 nM.

On to `CCCCCOC(=O)N1CCN(C(=O)[C@H](CCC(=O)O)NC(=O)c2cccc(-c3ccccc3)n2)CC1`, for which the Ki in series [1] is 11 nM. Further, the clearance in series [2] was 89 mL/min/kg. Also, in [3], the Vd came out at 10.3 L/kg. For the same compound, the half-life in series [4] was 78 min. In addition, the bioavailability in series [5] worked out at 70%.

On to `CCCNc1cc(C(=O)N[C@@H](CCC(=O)O)C(=O)N2CCN(C(=O)OCC)CC2)nc(-c2ccccc2)c1`, for which the Ki in series [1] is 64 nM.

For `CCCCOC(=O)N1CCN(C(=O)[C@H](CCC(=O)O)NC(=O)c2cc(OCCCC)cc(-c3ccccc3)n2)CC1`, the Ki in series [1] stood at 36 nM.

Consider `C=CCOC(=O)N1CCN(C(=O)[C@H](CCC(=O)O)NC(=O)c2cc(OCCCC)cc(-c3ccccc3)n2)CC1`, for which the Ki in series [1] was found to be 99 nM.

In the case of `CCCCOc1cc(C(=O)N[C@@H](CCC(=O)O)C(=O)N2CCN(C(=O)OC(C)C)CC2)nc(-c2ccccc2)c1`, the Ki in [1] is 146 nM.

As for `Cc1cccc(N2CCN(C(=O)[C@H](CCC(=O)O)NC(=O)c3cccc(-c4ccccc4)n3)CC2)c1`, the Ki in series [1] is over 5700 nM.

Regarding `CCCCCOC(=O)N1CCN(C(=O)[C@H](CCC(=O)O)NC(=O)c2cc(N3CCC(CN)CC3)cc(-c3ccccc3)n2)CC1`, the Ki in series [1] worked out at 7 nM. Moreover, the clearance in [2] was determined as 70 mL/min/kg. Moreover, the Vd in [3] was 2.6 L/kg. This compound also had a half-life in series [4] of 24 min. In addition, in series [5], the bioavailability was found to be 0%.

`CCCCCOC(=O)N1CCN(C(=O)[C@H](CCC(=O)O)NC(=O)c2cc(OC3CCNCC3)cc(-c3ccccc3)n2)CC1`: in [1], the Ki worked out at 3.8 nM. Further, the clearance in series [2] was determined as 133 mL/min/kg. The Vd in series [3] came out at 3.1 L/kg. The compound also showed a half-life in series [4] of 18 min. The compound also returned a bioavailability in series [5] of 1%.

Regarding `CCOC(=O)N1CCN(C(=O)[C@H](CCC(=O)O)NC(=O)c2ccccn2)CC1`, in series [1], the Ki is over 5400 nM.

For `CCCCOC(=O)N1CCN(C(=O)[C@H](CCC(=O)O)NC(=O)c2cc(OC3CCNCC3)cc(-c3ccccc3)n2)CC1`, the Ki in series [1] is 12 nM.

Turning to `CCCCCCOC(=O)N1CCN(C(=O)[C@H](CCC(=O)O)NC(=O)c2cc(N3CCC(CN)CC3)cc(-c3ccccc3)n2)CC1`, the Ki in series [1] worked out at 18 nM.

For the compound `CCOC(=O)N1CCN(C(=O)[C@H](CCC(=O)O)NC(=O)c2cc(OCC3CCNCC3)cc(-c3ccccc3)n2)CC1`, the Ki in [1] is 76 nM.

With `CCOC(=O)N1CCN(C(=O)[C@H](CCC(=O)O)NC(=O)c2cc(NC)cc(-c3ccccc3)n2)CC1`, the Ki in series [1] was found to be 35 nM.

Take `CCOC(=O)N1CCN(C(=O)[C@H](CCC(=O)O)NC(=O)c2cc(N3CCN(CCN(C)C)CC3)cc(-c3ccccc3)n2)CC1`: the Ki in series [1] was 47 nM.

Consider `Cc1cccc(N2CCN(C(=O)[C@H](CCC(=O)O)NC(=O)c3cc(-c4ccccc4)cc(-c4ccccc4)n3)CC2)c1`, for which the Ki in series [1] is 5.7 nM.

`CCCCCOC(=O)N1CCN(C(=O)C(CCC(=O)O)NC(=O)c2cc(N3CCC(COC)CC3)cc(-c3ccccc3)n2)CC1` (single isomer, unassigned): in [1], the Ki was 510 nM.

For the compound `CN(CCS(C)(=O)=O)c1cc(C(=O)N[C@@H](CCC(=O)O)C(=O)N2CCN(C(=O)OCCC3CCCC3)CC2)nc(-c2ccccc2)c1`, the Ki in series [1] worked out at 80 nM.

The values are drawn from ChEMBL document CHEMBL1154034, “Piperazinyl-glutamate-pyridines as potent orally bioavailable P2Y12 antagonists for inhibition of platelet aggregation” (Bioorg Med Chem Lett, 2009).
